In the RNAGym collection of RNA variant scans (doi:10.1002/anie.201605470):

B1: Osa-1-4 twister ribozyme (parent)
chain: CCGCCUAACACUGCCAAUGCCGGUCCCAAGCCCGGAUAAAAGUGGAGGGGGCGG

Variants of: B1
Test: self-cleavage, relative activity (ratio to wild type); higher = more cleavage; co-transcriptional
In short: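 The 48 positions downstream of the cleavage site in a DNA template for a 54-nucleotide Oryza sativa twister ribozyme carried 97 % wild-type base and 1 % of each other base. After in vitro transcription (2 h, 37 °C) with co-transcriptional self-cleavage, the RNA was reverse-transcribed with a template-switching oligonucleotide, PCR-amplified and deep-sequenced. Relative activity is the fraction cleaved, judged by reads with or without upstream sequence and normalised to wild type.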

Which self-cleavage does the source give for CCGCCUAACACUACCAAUGCCGGUCCCAAGCCCGGAUAAAAGUAGAGGGGGCGG [G13A G44A] here?
The self-cleavage was 0.05.

With CCGCCUAACACUACCAAUGCCGGUCCCAAGCCCGGAUAAAAGUCGAGGGGGCGG [G13A G44C] as the variant, how does the self-cleavage read?
The self-cleavage was 0.08.

With CCGCCUAACACUACCAAUGCCGGUCCCAAGCCCGGAUAAAAGUUGAGGGGGCGG [G13A G44U] as the variant, how does the self-cleavage read?
Its self-cleavage is 0.07.

With CCGCCUAACACGGCCAAUGCCGGUCCCAAGCCCGGAUAAAAGAGGAGGGGGCGG [U12G U43A] as the variant, how does the self-cleavage read?
Its self-cleavage is 0.08.

Which self-cleavage does the source give for CCGCCUAACACGGCCAAUGCCGGUCCCAAGCCCGGAUAAAAGGGGAGGGGGCGG [U12G U43G] here?
Its self-cleavage is 0.1.

For CCGCCUAACACGGCCAAUGCCGGUCCCAAGCCCGGAUAAAAGCGGAGGGGGCGG [U12G U43C], which self-cleavage is on record?
The self-cleavage was 0.08.

For CCGCCUAACACUACCAAUGCCGGUCCCAAGCCCGGAUAAAAGUGGAGGGGUCGG [G13A G51U], which self-cleavage is on record?
Its self-cleavage is 0.04.

For CCGCCUAACACUACCAAUGCCGGUCCCAAGCCCGGAUAAAAGUGGAGGGGCCGG [G13A G51C], which self-cleavage is on record?
Its self-cleavage is 0.02.

With CCGCCUAACACUACCAAUGCCGGUCCCAAGCCCGGAUAAAAGUGGAGGGGACGG [G13A G51A] as the variant, how does the self-cleavage read?
The self-cleavage was 0.05.

Which self-cleavage does the source give for CCGCCUAACACUACCAAUGCCGGUCCCAAACCCGGAUAAAAGUGGAGGGGGCGG [G13A G30A] here?
Its self-cleavage is 0.03.

With CCGCCUAACACUACCAAUGCCGGUCCCAACCCCGGAUAAAAGUGGAGGGGGCGG [G13A G30C] as the variant, how does the self-cleavage read?
Its self-cleavage is 0.02.

With CCGCCUAACACUACCAAUGCCGGUCCCAAUCCCGGAUAAAAGUGGAGGGGGCGG [G13A G30U] as the variant, how does the self-cleavage read?
Its self-cleavage is 0.02.

For CCGCCUAACACUACCAAUGCCGGUCCCAAGCCCGGAUAAAAGCGGAGGGGGCGG [G13A U43C], which self-cleavage is on record?
The self-cleavage was 0.05.

With CCGCCUAACACUACCAAUGCCGGUCCCAAGCCCGGAUAAAAGAGGAGGGGGCGG [G13A U43A] as the variant, how does the self-cleavage read?
The self-cleavage was 0.05.

For CCGCCUAACACUACCAAUGCCGGUCCCAAGCCCGGAUAAAAGGGGAGGGGGCGG [G13A U43G], which self-cleavage is on record?
Its self-cleavage is 0.04.

Which self-cleavage does the source give for CCGCCUAACACUACCAAUGCCGGUCCCAAGCCCGGAUAAAAGUGUAGGGGGCGG [G13A G45U] here?
Its self-cleavage is 0.02.

Which self-cleavage does the source give for CCGCCUAACACUACCAAUGCCGGUCCCAAGCCCGGAUAAAAGUGAAGGGGGCGG [G13A G45A] here?
Its self-cleavage is 0.03.

Which self-cleavage does the source give for CCGCCUAACACUACCAAUGCCGGUCCCAAGCCCGGAUAAAAGUGCAGGGGGCGG [G13A G45C] here?
The self-cleavage was 0.02.

Which self-cleavage does the source give for CCGCCUAACACGGCCAACGCCGGUCCCAAGCCCGGAUAAAAGUGGAGGGGGCGG [U12G U18C] here?
The self-cleavage was 0.28.

Which self-cleavage does the source give for CCGCCUAACACGGCCAAGGCCGGUCCCAAGCCCGGAUAAAAGUGGAGGGGGCGG [U12G U18G] here?
The self-cleavage was 0.59.

With CCGCCUAACACGGCCAAAGCCGGUCCCAAGCCCGGAUAAAAGUGGAGGGGGCGG [U12G U18A] as the variant, how does the self-cleavage read?
Its self-cleavage is 0.39.

For CCGCCUAACACUACCAAUGCCGGUCCCAAGCCCAGAUAAAAGUGGAGGGGGCGG [G13A G34A], which self-cleavage is on record?
Its self-cleavage is 0.09.

Which self-cleavage does the source give for CCGCCUAACACUACCAAUGCCGGUCCCAAGCCCCGAUAAAAGUGGAGGGGGCGG [G13A G34C] here?
The self-cleavage was 0.05.

With CCGCCUAACACUACCAAUGCCGGUCCCAAGCCCUGAUAAAAGUGGAGGGGGCGG [G13A G34U] as the variant, how does the self-cleavage read?
The self-cleavage was 0.05.

Which self-cleavage does the source give for CCGCCUAACACGGCCAAUGCCGGCCCCAAGCCCGGAUAAAAGUGGAGGGGGCGG [U12G U24C] here?
Its self-cleavage is 0.04.

With CCGCCUAACACGGCCAAUGCCGGGCCCAAGCCCGGAUAAAAGUGGAGGGGGCGG [U12G U24G] as the variant, how does the self-cleavage read?
Its self-cleavage is 0.04.

For CCGCCUAACACGGCCAAUGCCGGACCCAAGCCCGGAUAAAAGUGGAGGGGGCGG [U12G U24A], which self-cleavage is on record?
Its self-cleavage is 0.05.

With CCGCCUAACACUACCAAUGCCGGUCCCAAGCCCGGACAAAAGUGGAGGGGGCGG [G13A U37C] as the variant, how does the self-cleavage read?
Its self-cleavage is 0.12.

Which self-cleavage does the source give for CCGCCUAACACUACCAAUGCCGGUCCCAAGCCCGGAAAAAAGUGGAGGGGGCGG [G13A U37A] here?
Its self-cleavage is 0.13.

For CCGCCUAACACUACCAAUGCCGGUCCCAAGCCCGGAGAAAAGUGGAGGGGGCGG [G13A U37G], which self-cleavage is on record?
Its self-cleavage is 0.17.

Which self-cleavage does the source give for CCGCCUAACACUCCCAAUGCCGGUCCCAAGCCCGGAUAAAAAUGGAGGGGGCGG [G13C G42A] here?
Its self-cleavage is 0.03.

For CCGCCUAACACUACCAAUGCCGGUCCCAAGCCCGGAUAAAAGUGGAGGGGGCUG [G13A G53U], which self-cleavage is on record?
The self-cleavage was 0.05.

Which self-cleavage does the source give for CCGCCUAACACUACCAAUGCCGGUCCCAAGCCCGGAUAAAAGUGGAGGGGGCAG [G13A G53A] here?
Its self-cleavage is 0.06.

For CCGCCUAACACUACCAAUGCCGGUCCCAAGCCCGGAUAAAAGUGGAGGGGGCCG [G13A G53C], which self-cleavage is on record?
Its self-cleavage is 0.03.

Which self-cleavage does the source give for CCGCCUAACACUACCAAUGCCGGUCCCAAGCCCGGAUAAAAGUGGAGCGGGCGG [G13A G48C] here?
The self-cleavage was 0.03.

For CCGCCUAACACUACCAAUGCCGGUCCCAAGCCCGGAUAAAAGUGGAGAGGGCGG [G13A G48A], which self-cleavage is on record?
Its self-cleavage is 0.03.

With CCGCCUAACACUACCAAUGCCGGUCCCAAGCCCGGAUAAAAGUGGAGUGGGCGG [G13A G48U] as the variant, how does the self-cleavage read?
The self-cleavage was 0.02.

Which self-cleavage does the source give for CCGCCUAACACUACCAAUGCCGGUCCCAAGCCCGGAUAAAAGUGGAGGGGGCGC [G13A G54C] here?
Its self-cleavage is 0.06.

With CCGCCUAACACUACCAAUGCCGGUCCCAAGCCCGGAUAAAAGUGGAGGGGGCGA [G13A G54A] as the variant, how does the self-cleavage read?
Its self-cleavage is 0.07.

With CCGCCUAACACUACCAAUGCCGGUCCCAAGCCCGGAUAAAAGUGGAGGGGGCGU [G13A G54U] as the variant, how does the self-cleavage read?
The self-cleavage was 0.2.

Which self-cleavage does the source give for CCGCCUAACACUACCAAUGCCGGUCCCAAGCCCGGAUAAAAGUGGAGGCGGCGG [G13A G49C] here?
The self-cleavage was 0.02.

With CCGCCUAACACUACCAAUGCCGGUCCCAAGCCCGGAUAAAAGUGGAGGUGGCGG [G13A G49U] as the variant, how does the self-cleavage read?
Its self-cleavage is 0.02.

For CCGCCUAACACUACCAAUGCCGGUCCCAAGCCCGGAUAAAAGUGGAGGAGGCGG [G13A G49A], which self-cleavage is on record?
Its self-cleavage is 0.03.

With CCGCCUAACACUCCCAAUACCGGUCCCAAGCCCGGAUAAAAGUGGAGGGGGCGG [G13C G19A] as the variant, how does the self-cleavage read?
Its self-cleavage is 0.03.

For CCGCCUAACACUCCCAAUCCCGGUCCCAAGCCCGGAUAAAAGUGGAGGGGGCGG [G13C G19C], which self-cleavage is on record?
The self-cleavage was 0.03.

With CCGCCUAACACUCCCAAUUCCGGUCCCAAGCCCGGAUAAAAGUGGAGGGGGCGG [G13C G19U] as the variant, how does the self-cleavage read?
The self-cleavage was 0.02.

For CCGCCUAACACUACCAAUGCCGGCCCCAAGCCCGGAUAAAAGUGGAGGGGGCGG [G13A U24C], which self-cleavage is on record?
The self-cleavage was 0.04.

Which self-cleavage does the source give for CCGCCUAACACUACCAAUGCCGGACCCAAGCCCGGAUAAAAGUGGAGGGGGCGG [G13A U24A] here?
Its self-cleavage is 0.05.
